Compound activity (PubChem BioAssay)
An excerpt weighted towards active compounds, which were near 1.4% of everything screened.
CHT PAM = allosterically activates the human high affinity choline transporter; 310,000 compounds, 0.49% hits; CHT-expressing cells, membrane potential dye, choline EC20; hits give high values; LV-AA mutant CHT in HEK293 cells; B-score at 10 µM;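 active = initial fluorescence not abnormally high and integrated response B-score, plate-corrected, over 3 SD above library mean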
TNAP act hi DEA = increases human TNAP activity under high phosphate acceptor concentration; purified TNAP, CDP-star luminescence, 1 M DEA, 30 min; hits give high values; 0 = EDTA background, 1 = DMSO-only activity; 200,000 tested, under 10 active; activation factor at 20 µM;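 active = activation factor at least 2 at 20 µM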
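Assay system: human TNAP; Input: enzyme diluted 1/800 final; Reagent: CDP-star luminogenic substrate at 100 µM final; Timing: 30 min, room temperature; Signal: luminescence; Evaluation: TNAP activation factor scaled between EDTA and DMSO control wells.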
TNAP inh hiacc = blocks human TNAP under high phosphate acceptor concentration; inhibition, % at 20 µM; 200,000 compounds, 0.03% hits; purified TNAP, CDP-star luminescence, 1 M DEA; AID 1135; P05186;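 active = over 50% inhibition of tissue-nonspecific alkaline phosphatase at 20 µM in the single-dose screen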
ABCB6 inh MLPCN = inhibitors of human ABC transporter ABCB6; Q9NP58; 360,000 compounds, 0.19% hits; K562-ABCB6 porphyrin accumulation, flow cytometry, 1 h; hits give low values; fluorescence ratio to DMSO, % at 10 µM;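 active = fluorescence ratio to DMSO below 75%, the collection mean minus 3 SD; inconclusive = too few cells collected in the well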;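 also: signal is porphyrin accumulated inside mitochondria; lower ratio means ABCB6 inhibition with less porphyrin fluorescence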
Target sequence (Q9NP58 whole entry, looked up): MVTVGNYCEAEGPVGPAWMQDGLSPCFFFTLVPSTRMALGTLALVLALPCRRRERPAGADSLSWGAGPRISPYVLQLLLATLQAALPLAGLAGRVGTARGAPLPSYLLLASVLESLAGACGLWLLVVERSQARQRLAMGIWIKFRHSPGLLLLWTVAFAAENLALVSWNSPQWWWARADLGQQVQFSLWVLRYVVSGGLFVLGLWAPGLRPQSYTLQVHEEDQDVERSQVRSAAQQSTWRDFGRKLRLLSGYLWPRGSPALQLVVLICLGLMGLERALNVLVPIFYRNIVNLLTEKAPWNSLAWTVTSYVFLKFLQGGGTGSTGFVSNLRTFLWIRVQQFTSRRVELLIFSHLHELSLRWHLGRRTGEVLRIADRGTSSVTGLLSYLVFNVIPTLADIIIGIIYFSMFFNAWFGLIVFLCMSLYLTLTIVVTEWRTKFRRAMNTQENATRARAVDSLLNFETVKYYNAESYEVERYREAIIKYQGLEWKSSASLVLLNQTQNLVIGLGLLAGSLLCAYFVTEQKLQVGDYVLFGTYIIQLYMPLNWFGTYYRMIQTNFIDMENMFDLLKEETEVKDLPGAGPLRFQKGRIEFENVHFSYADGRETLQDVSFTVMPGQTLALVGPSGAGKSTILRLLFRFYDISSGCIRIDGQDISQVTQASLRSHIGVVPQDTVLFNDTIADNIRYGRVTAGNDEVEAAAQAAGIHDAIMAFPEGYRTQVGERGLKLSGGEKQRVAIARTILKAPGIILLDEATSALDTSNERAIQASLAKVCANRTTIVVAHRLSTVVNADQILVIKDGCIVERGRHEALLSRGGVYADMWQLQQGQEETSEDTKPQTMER
TNAP inh noacc = inhibitors of human TNAP without phosphate acceptor; inhibition, % at 20 µM; P05186; 200,000 compounds, 0.26% hits; purified TNAP, CDP-star luminescence, 30 min;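 active = tissue-nonspecific alkaline phosphatase inhibition above about 50% at 20 µM in the single-dose screen, limit read from the data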
CHT block = inhibits the human high affinity choline transporter. Q9GZV3. CHT-expressing cells, membrane potential dye, choline response; hits give low values. B-score at 10 µM. 310,000 compounds, 0.86% hits;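 active = B-score over 3 SD under the library average, and starting fluorescence ratio not unusually high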;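 also: choline stimulus applied at its EC90 after an EC20 pre-addition; B-score computed on integrated fluorescence ratio after choline addition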
CHT activ conf = confirmation of human choline transporter (CHT) activators. shares compounds with CHT PAM. CHT-expressing cells, membrane potential dye fluorescence (FDSS); % of choline EC20–EC90 response window; HEK293 expressing CHT LV-AA mutant; choline added at its EC20. activation, % at 10 µM. 2,500 compounds, 91% hits;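 active = primary screen active, with duplicate mean activation above negative control mean plus 3 SD, cut at about 11% in these data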
HEK293 MP dye = counter-screen for CHT activators: effect in parental HEK293 cells | shares compounds with CHT PAM | membrane potential dye fluorescence (FDSS); measured after EC20 choline addition | ratio readout change at 10 µM, hits read low | 2,500 compounds, 62% hits;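 active = duplicate-averaged ratio beyond 3 SD from buffer wells, up or down, though filed actives are nearly all decreases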
A number is an active result; - = inactive; ? = inconclusive; . = not tested or not shown.

SMILES	CHT PAM	TNAP act hi DEA	TNAP inh hiacc	ABCB6 inh MLPCN	TNAP inh noacc	CHT block	CHT activ conf	HEK293 MP dye
CCCCn1c(N)c(N(CCC(C)C)C(=O)C2CCCN(C(=O)c3ccc(Cl)cc3)C2)c(=O)[nH]c1=O (configuration not stated)	8.8	.	.	-	.	-	12	-
COc1ccc(NC(=O)CSc2nnc(-c3ccccn3)n2N)cc1	-	-	-	-	-	-	.	.
O=C(CN(C(=O)CNC(=O)c1ccco1)c1ccc(Cl)c(Cl)c1)NC1CCCCC1	6.95	-	-	-	-	-	38.6	-
COc1ccc(CN2CCN(c3ncnc4scc(-c5ccc(F)cc5)c34)CC2)cc1	-	.	.	-	.	-	.	.
CCSC1=NCCN1C(=O)C(C)(C)Oc1ccc(Cl)cc1	-	-	-	-	-	-	.	.
Cc1cc(-n2c(C)cc(C(=O)CSc3ccc4c(c3)OCCO4)c2C)no1	-	-	-	-	-	-	.	.
Cc1nc(C)c(C(=O)Nc2ccc(Oc3ccccc3)cc2)o1	-	-	-	-	-	-	.	.
Cc1ccc(NC(=S)N2CCCC(O)C2)cc1 (configuration not stated)	-	-	-	-	-	-	.	.
CC1(C(=O)NC(=S)NNC(=O)c2ccncc2)CCCCC1	-	-	-	-	-	-	.	.
N#Cc1c([N+](=O)[O-])cc([N+](=O)[O-])cc1S(=O)(=O)Cc1ccccc1	.	.	.	-	.	.	.	.
CC[n+]1c(/C=C(\C)Nc2ccccc2)sc2ccccc21	-	-	-	-	-	-	.	.
CC(=O)c1ccc(N2CCN(C(=O)c3cccs3)C(C)C2)c(F)c1 (configuration not stated)	-	.	.	-	.	-	.	.
C/C(=N\n1cnnc1)c1ccccc1	-	-	-	-	-	-	.	.
CC[n+]1c(/C=C/Nc2ccccc2)sc2ccccc21	-	-	-	-	-	-	46	-51
COc1ccc(C2Nc3ccccc3C(=O)N2c2ccc(C)cc2)cc1Cn1nnc2ccccc21 (configuration not stated)	-	-	-	-	-	-	10	-
Cc1cccc(Nc2c(O)nc[nH]c2=O)c1	.	.	.	-	.	.	.	.
Cc1csc2c(NCCCN3CCOCC3)ncnc12	-	.	.	-	.	-	41	-38
CC[N+](CC)(CC)C/C=C/CN1CCCCC1	-	-	-	-	-	-	39.7	-42.5
COc1ccc(CNc2ncnc3cc(Cl)ccc23)cc1OC	.	-	-	-	-	.	.	.
COc1cc(-c2nnc(SCC(=O)/C(C#N)=C(\C)N)o2)cc(OC)c1OC	-	-	-	-	-	-	-	-22.9
CC(C)C(=O)N1CCN(c2cc(N3CCN(C)CC3)c(F)cc2[N+](=O)[O-])CC1	7.9	-	-	-	-	-	45	-49
O=C(CCN1CCCC1)Nc1cccc(Br)c1	-	-	-	-	-	-	.	.
Cc1ccc(NC(=O)COC(=O)CNC(=O)c2ccc(C)s2)cc1	-	-	-	-	-	-	.	.
CCOc1cc(N2CCOCC2)c(OCC)cc1NC(=O)CN1C(=O)NC(C)(c2ccc(OC)cc2)C1=O (configuration not stated)	.	.	.	-	.	.	.	.
COC(=O)CCCC(=O)OC	.	.	.	-	.	.	.	.
SMILES	CHT PAM	TNAP act hi DEA	TNAP inh hiacc	ABCB6 inh MLPCN	TNAP inh noacc	CHT block	CHT activ conf	HEK293 MP dye
Cc1cc(NS(=O)(=O)c2ccc(NC(=O)c3cnc4scc(C)n4c3=O)cc2)nc(C)n1	6.24	-	-	-	-	-	32.7	-27.2
N=c1c(C(=O)NC2CCCC2)cc2c(=O)n3ccccc3nc2n1CCN1CCOCC1	-	-	-	-	-	-	48	-38
CN(CC(=O)NCc1ccccc1F)S(=O)(=O)c1ccc(Cl)cc1	-	.	.	-	.	-	.	.
COc1ccc(C(=O)c2coc3ccc(O)c(CN4CCOCC4)c23)cc1	-	-	-	-	-	-	18	-
COC(=O)C1(C)NC(c2cccc(C)c2)C2C(=O)N(c3ccccc3)C(=O)C21 (configuration not stated)	.	.	.	-	.	.	.	.
COc1ccc(OC)c2nc(-c3ccncc3)ccc12	-	.	.	-	.	-	51.7	-52
Cc1cc(C(=O)Nc2cccc3ncccc23)no1	-	-	-	-	-	-	.	.
CC(=O)Nc1ccc(NC(=O)C2(C)Cc3c(-c4cccc(C(F)(F)F)c4)ccnc3O2)cc1 (configuration not stated)	.	.	.	-	.	.	.	.
CC[n+]1c(/C=C(\C)SC)sc2ccccc21	7.4	-	-	-	-	-	58	-25
CCOC(=O)c1cnc2ccc(OCC)cc2c1N(C)Cc1ccccc1	9.6	-	-	-	-	-	41.2	-
CCCc1nc(SCC(=O)N2CCCCCC2)c2c(=O)n(C)c(=O)n(C)c2n1	-	.	.	.	.	-	.	.
O=C(Nc1c2c(nn1-c1ccc(Cl)cc1)CS(=O)(=O)C2)C1CC1	-	.	.	-	.	-	.	.
O=C(Nc1ccc(F)cc1F)C1CCCN(c2ncnc3c2nc2n3CCCCC2)C1 (configuration not stated)	-	.	.	-	.	-	.	.
C=C(C)C(=O)Nc1cccc(C2=NOC3(C2)C[C@H](C(N)=O)N(C(=O)COc2ccc(Cl)cc2)C3)c1 (some centres not stated)	-	.	.	-	.	-	.	.
COCCNC(=O)C(=O)NCC(c1ccc2c(c1)OCO2)N1CCN(c2ccc(F)cc2)CC1 (configuration not stated)	-	.	.	-	.	-	.	.
Cc1nc2cc(NC(=O)N3CCCC3)ccc2n1C	6.55	-	-	-	-	-	26.4	-39
CCN1CCN(c2nc(-c3ccccn3)nc3ccccc23)CC1	-	-	-	-	-	-	57.4	-91.7
COC(=O)c1ccccc1NC(=O)c1cc[n+](C)cc1	-	.	.	-	.	-	60	-55
COC(=O)C1=C(C)N(Cc2ccccc2)C(=NCC(C)C)N[C@H]1c1ccccc1	-	.	.	.	.	-	35	-
O=C(Cn1cc(CNC(=O)C2CCCCC2)nn1)Nc1cc(C(F)(F)F)ccc1Cl	.	.	.	-	.	.	.	.
CCCCSCc1ccc(C(=O)O)o1	-	-	-	-	-	-	.	.
O=C(CCCOc1ccc(Cl)cc1Cl)N/N=C/c1cccc([N+](=O)[O-])c1	-	-	-	-	-	-	.	.
COc1cc(C(=O)c2cocc2C(=O)c2ccc3c(c2)OCO3)cc(OC)c1OC	11	.	.	-	.	-	26	-
O=C(NCC1COc2ccccc2O1)C1CCN(S(=O)(=O)c2ccc(Cl)cc2)CC1 (configuration not stated)	.	.	.	-	.	.	.	.
CC(=O)Nc1ccc(C=NNc2ccc([N+](=O)[O-])cc2S(=O)(=O)Nc2ccccc2C(=O)O)cc1	.	.	.	-	.	.	.	.
